Rad51 HR inh – blocks human Rad51 in homologous recombination; inhibition, % at 10 µM; hRad51 DNA strand exchange, fluorescence dequenching; 200,000 compounds, 0.085% hits; Q06609;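 active = inhibition above 40% at the single screening dose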;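 also: 0% = DMSO control wells and 100% = blanks with heterologous ssDNA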
Target sequence (Q06609 whole entry, looked up): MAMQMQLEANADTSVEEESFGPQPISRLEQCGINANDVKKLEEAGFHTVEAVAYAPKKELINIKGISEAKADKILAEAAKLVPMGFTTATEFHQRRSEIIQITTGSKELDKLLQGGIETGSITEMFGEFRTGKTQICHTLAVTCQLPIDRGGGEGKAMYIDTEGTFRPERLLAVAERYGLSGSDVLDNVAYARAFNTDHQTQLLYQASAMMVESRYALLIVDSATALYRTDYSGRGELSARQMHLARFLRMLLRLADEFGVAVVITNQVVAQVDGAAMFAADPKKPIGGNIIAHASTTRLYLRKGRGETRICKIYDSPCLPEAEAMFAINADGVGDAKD
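Test system: preformed human Rad51 ssDNA filaments; also added: Donor/quencher-labelled 47-bp dsDNA substrate; doses: 10 µM final, single point; times: 37 °C 15-min filament assembly, 30-min compound preincubation, 15-min exchange; detection: FRET fluorescence dequenching, excitation 485 nm, emission 520 nm; read-out basis: Fluorescence-based percent inhibition, control- and blank-normalised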
Hsp70 activator – switches on Hsp70 transcription; activation, % at 10 µM; AID 1203; 200,000 compounds, 0.04% hits; HeLa Hsp70 promoter luciferase reporter, luminescence; scaled: vehicle 0, proteasome-inhibitor control 100%;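 active = activation above the mean across all tested compounds plus 3 SD, cutoff set per campaign, cut at about 5.5% in these data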;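 also: 100% = MG132 at 30 µM as the positive control and 0% = DMSO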
HSF1 activator – increases HSF-1 driven luciferase reporter signal; NIH3T3-HGL HSF-1 luciferase reporter, MG132, 8 h; 100% = twice DMSO control signal; activation, % at 9 µM; 300,000 compounds, 1.7% hits;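 active = mean replicate activation of at least 50% with a set share of replicates each reaching 50%; inconclusive = only one of those two conditions met; inactive = mean below 50% and too few replicates reaching it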;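 also: 0% = median of the neutral control wells and 100% = twice that signal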
HSV augment – HSV replication enhancement. maximum fold increase. 220,000 compounds, 0.005% hits. HSV replication augmentation in cells, fold increase. AID 1956; in the data active = maximum fold increase above about 1.5; inconclusive = no clear call, values can overlap the other calls; tested in PC3 cells
HSF1 inhib – HSF1 inhibition; NIH3T3-HGL HSE-luciferase, MG132-induced, luminescence 8 h; hits give low values; activity change, negative = inhibition, % at 7.5 µM (by protocol); 300,000 compounds, 0.77% hits;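 active = more than half of replicate wells show activity change below -50%, luminescence cut by over half; inconclusive = some wells, but at most half, below -50%; inactive = no replicate well below -50%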;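 also: luciferase reports HSF-1 transcriptional activity via heat shock element; 0% = median of DMSO wells and -100% = zero luminescence signal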
Mdm2 ligase inh – blocks human Mdm2 ubiquitin ligase activity; 210,000 compounds, 0.11% hits; cell-based MDM2 ubiquitination luciferase reporter, 2 h; 0 = plate control, 100 = twice control, blank-subtracted; signal enhancement, % at 5 µM; Q00987;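 active = signal enhancement of 30% or more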;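 also: luminescence tracks abundance of the self-degrading MDM2-luciferase fusion protein; higher signal means inhibition of MDM2 E3 ligase activity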
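Material: Stable MDM2–luciferase fusion reporter cells | Amount: 2000 cells seeded into each well | Dosing: One concentration, 5 µM, with 0.2% DMSO | Incubation: 4 h cell settling then 2 h compound exposure, 37 °C | Measured by: Luciferase luminescence | Read-out basis: % enhancement relative to plate controls after blank subtraction | Benchmarks: Control and blank well means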
Hsp70 act dose – dose response of Hsp70 transcriptional activators | calls only at 99 µM | shares compounds with Hsp70 activator | HeLa hsp70.1pr-luc reporter, luciferase luminescence | 70 compounds, 10% hits;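 active = over 50% activation at some tested dose; inactive = under 50% activation at every tested dose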
Active calls of the source: *; i = inactive; ? = inconclusive; . = no result shown; + = active, no number. Rows were chosen to be rich in hits. Some 2.6% of all compounds tested hit in one or more screens of this group.

SMILES | Rad51 HR inh | Hsp70 activator | HSF1 activator | HSV augment | HSF1 inhib | Mdm2 ligase inh | Hsp70 act dose
Cc1ccc(NC(=S)NC(NC(=O)c2ccccc2)C(Cl)(Cl)Cl)c(C)c1 (stereo not drawn) | -1 | 7.0* | 18 | i | 3 | -11 | i
O=C(NCCCN1CCCCCC1)c1ccc2c(Cl)c3c(nc2c1)CCCC3 | 13 | 0 | -9 | i | 6 | -25 | .
O=C(Oc1ccc(F)cc1C(=O)/C=C/c1cccs1)c1cccc([N+](=O)[O-])c1 | -3 | 12* | 36 | i | 21 | . | i
O=c1c(Br)c(Br)cnn1-c1ccccc1 | 16 | 7.4* | . | i | . | -5 | i
Cc1ccc(CNC(=O)CCc2cn(C)c3ccccc23)cc1 | . | . | 11 | . | 3 | . | .
CC(C)(C)c1ccc(-n2nc(C#N)c(Cl)cc2=O)cc1 | -4 | 16* | 153* | i | 152 | -11 | i
Cc1cc(Cn2nc(-c3ccccc3)cc2C(=O)NCC2CC2)on1 | . | . | -17 | . | -1 | . | .
Fc1ccccc1SCc1nnc(-c2ccccc2Br)o1 | 1 | 0 | 79* | i | 41 | -22 | .
CN(C)/C=C1/NC(=S)NC1=O | 0 | 6.1* | 2 | i | 3 | 10 | i
Cc1c(O)ccc(C(=O)CN2CCN(Cc3ccc4c(c3)OCO4)CC2)c1O | 1 | 79* | -18 | i | -7 | 9 | i
CNC(C)C#Cc1ccc2oc3cccc(OC)c3c(=O)c2c1 (stereo not drawn) | . | . | 28 | . | 3 | . | .
CCOC(=O)c1sc2nc(C)nc(Nc3ccccc3)c2c1C | 28 | 5.7* | 1 | i | -6 | -2 | i
CCOC(=O)CC(=O)CSc1nc2c(c(-c3cccs3)c1C#N)CCC2 | -3 | 0 | 14 | i | -9 | -17 | .
COc1cc(Cl)cc(/C=C/c2ccc3ccccc3n2)c1OC(C)=O | 21 | 0 | 183* | i | 158 | -15 | .
Nc1cc(Cl)ccc1C(=O)OCC(=O)N1CCOCC1 | 4 | . | -9 | i | -3 | -4 | .
Cc1ccc(-n2c(SCC(=O)N(C)C3CCS(=O)(=O)C3)nc3ccccc3c2=O)cc1 (stereo not drawn) | -5 | 0 | -4 | i | 3 | -9 | .
O=C(NC(=S)NCc1cccnc1)c1cc2ccccc2o1 | 1 | 0 | 21 | i | 5 | 8 | .
O=C(NCC1COc2ccccc2O1)C1CCCN(S(=O)(=O)c2cnc[nH]2)C1 (stereo not drawn) | 0 | 5.8* | 17 | i | -1 | . | i
CCn1c(=O)n(CC(=O)Nc2cccc(OC)c2)c(=O)c2ccccc21 | 3 | 0 | -2 | i | -3 | 10 | .
Cc1ccc(-c2nc(NC(=O)c3nn(C)cc3[N+](=O)[O-])sc2C)cc1C | . | 14* | -84 | . | -84* | -5 | i
COc1ccc2nc(SCC(=O)O)nc(C)c2c1 | 4 | 0 | . | i | . | -17 | .
CC1C/C(=C/c2ccncc2)C(=O)/C(=C/c2ccncc2)C1 (stereo not drawn) | -9 | 178* | 32 | i | 30 | -5 | +
COc1ccc(NC(=O)/C(Cl)=C(/Cl)S(=O)Cc2ccccc2Cl)cn1 (stereo not drawn) | 3 | 37* | . | . | . | 12 | i
O=C1C=CC(O)(c2cc(=O)c3c(O)cc(O)cc3o2)C=C1 | -2 | 25* | -93 | i | -91* | . | +
CC[n+]1c(/C=C2\Sc3ccccc3N2C)ccc2cccc(C)c21 | i | 8.9* | -11 | . | ? | -32 | i
SMILES | Rad51 HR inh | Hsp70 activator | HSF1 activator | HSV augment | HSF1 inhib | Mdm2 ligase inh | Hsp70 act dose
O=C(Nc1ccc(N2CCCC2)c(Cl)c1)c1ccc([N+](=O)[O-])o1 | -3 | 20* | . | i | . | -12 | i
NC(=O)c1cc(C(=O)c2ccc(Cl)cc2)c[nH]1 | -135 | 0 | -22 | i | -7 | -16 | .
Cc1cc(C)c(C)c(OCC(=O)O/N=C(\N)c2ccccn2)c1 | -10 | 0 | 16 | i | 4 | -14 | .
CC1CC(=O)N(CC(=O)NCc2ccc3c(c2)OCO3)c2ccccc2S1 (stereo not drawn) | . | 0 | 23 | . | 10 | -8 | .
Cc1c2cnn(CC(=O)N3CCOCC3)c(=O)c2c(C)n1Cc1ccccc1F | . | . | -3 | . | -2 | . | .
COc1c(Cl)cnn(-c2ccc(C)cc2)c1=O | -1 | 0 | 45 | i | 17 | -14 | .
COc1ccc(-c2nnc(Nc3ccc(CC(N)=O)cc3)c3ccccc23)cc1 | 4 | 0 | 57* | i | 28 | -14 | .
CS(=O)(=O)N1CCN(c2ccc(NC(=O)c3ccc([N+](=O)[O-])o3)cc2)CC1 | . | 8.1* | . | i | . | -10 | i
O=C(CCC1CCCNC1)c1ccccc1 (stereo not drawn) | . | . | -75 | . | -70* | . | .
CCN1C/C(=C/c2ccc(OC)c(O)c2)C(=O)/C(=C/c2ccc(OC)c(O)c2)C1 | -1 | 644* | -79 | i | -79* | 50* | +
COc1ccc2oc(C(=O)OCC(=O)NC(C)c3ccccc3)c(C)c2c1 (stereo not drawn) | . | . | -3 | . | -4 | . | .
CCC(C)(C)n1nnnc1C(c1cc2cc(C)cc(C)c2[nH]c1=O)N1CCCC1 (stereo not drawn) | -11 | 0 | . | i | . | -15 | .
COc1ccc2oc(=O)c(/C(N)=N/NC(=O)c3ccncc3)cc2c1 | . | . | 15 | . | -1 | . | .
CCOC(=O)c1c(NC(=S)NCc2ccccc2)sc2c1CCN(C(=O)OCC)C2 | -17 | . | 72* | i | 36 | -18 | .
Cc1cc(F)ccc1S(=O)(=O)N1CCCOC1CNC(=O)C(=O)NC1CCCC1 (stereo not drawn) | . | . | -5 | . | -1 | . | .
COCC1CCCN(C(=O)c2ccc3nc(Cc4cccc(Cl)c4)oc3c2)C1 (stereo not drawn) | . | . | 35 | . | 23 | . | .
O=[N+]([O-])c1ccccc1-c1cc(-c2cc(Cl)ccc2O)n[nH]1 | . | 0 | 21 | i | 33 | 1 | .
O=[N+]([O-])c1ncccc1OCc1ccccc1Br | . | . | 28 | . | 4 | . | .
CCCNC(=O)N1CCCC(C(=O)c2cccc(Cl)c2)C1 (stereo not drawn) | 3 | 0 | -65 | i | -54* | -3 | .
Cc1cc(/C=c2\sc3nc4ccccc4n3c2=O)c(C)n1-c1ccc(C(=O)O)cc1 | -38 | 0 | 9 | i | -13 | -17 | .
CCOc1ccc(NC(=O)C2CCN(C(=O)C3CC(=O)N(c4ccc(C)cc4)C3)CC2)cc1 (stereo not drawn) | . | . | -8 | . | -6 | . | .
Cc1cc(C(=O)Cn2ncc(Cl)c(Cl)c2=O)c(C)n1CC(F)(F)F | 1 | 16* | -6 | i | -5 | -19 | i
COc1ccccc1NS(=O)(=O)c1ccc(NC(C)=O)cc1 | 9 | 0 | 6 | i | 2 | -22 | .

Source: PubChem BioAssay
